Series [1] relates to Helicobacter pylori. The series can be described thus: Antibacterial activity against multidrug-resistant Helicobacter pylori v1354. It counts as functional. Summed up: (§1)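 Minimum bactericidal concentration (MBC), expressed in µM, determined against H. pylori reference strain Hp 26695 and the clinical isolates v1254 and v1354. Both isolates are resistant to metronidazole and clarithromycin. Amoxicillin, clarithromycin and metronidazole served as standard antimicrobial comparators.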

The subject of series [2] is Helicobacter pylori. The series can be described thus: Inhibition of Helicobacter pylori-induced inflammation in human AGS cells assessed as reduction of IL-8 production at 5 uM by ELISA. It counts as functional. Summed up:
(§2)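 IL-8 in culture supernatants measured from H. pylori-infected AGS cells pre-treated with compound at 2.5, 5.0 or 10.0 µM. Inhibition calculated against DMSO control-treated cells. Values are mean ± SD of at least three independent experiments.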
(In general: In an ELISA, binding on a coated surface is turned into a signal by an enzyme label.)

The subject of series [3] is Helicobacter pylori. The series can be described thus: Inhibition of Helicobacter pylori invasion into human AGS cells at 2.5 uM after 6 hrs. Format: functional. Summed up:
(§3)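 AGS cells, untreated or treated with compound, then infected with H. pylori at MOI 50 for 6 h. Bacterial adhesion to, or invasion into, the cells was measured. Compounds tested at 2.5, 5.0 and 10.0 µM. DMSO vehicle and antibiotic controls at 2.5 µM. Values are mean ± SD of at least six independent experiments; Student's t-test against DMSO-treated cells.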

The test system of series [4] is Helicobacter pylori. The series can be described thus: Inhibition of Helicobacter pylori-induced inflammation in human AGS cells assessed as reduction of NF-kappaB activity at 10 uM after 6 hrs by luciferase reporter gene assay relative to control. Format: functional. In a few lines:
(§4)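 AGS cells transfected with an NF-κB luciferase reporter construct. Cells were treated with compound (2.5–10 µM) and infected with H. pylori, then luciferase expression was measured. Activity is expressed relative to DMSO-treated control. Antibiotics at 2.5 µM served as reference. Values are mean ± SD of at least three independent experiments.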
Background: In a reporter assay the amount or activity of a reporter protein is the signal.

The test system of series [5] is Helicobacter pylori. The series can be described thus: Inhibition of Helicobacter pylori adhesion into human AGS cells at 5 uM after 6 hrs. It counts as functional. In a few lines: as §3
For series [6], the system named is Helicobacter pylori. The series can be described thus: Inhibition of Helicobacter pylori-induced inflammation in human AGS cells assessed as reduction of NF-kappaB activity after 6 hrs by luciferase reporter gene assay relative to control. Format: functional. Summed up:
as §4

In series [7] the test system is Helicobacter pylori. The series can be described thus: Inhibition of Helicobacter pylori invasion into human AGS cells at 10 uM after 6 hrs. It counts as functional. In a few lines:
as §3

In series [8] the test system is Helicobacter pylori. The series can be described thus: Inhibition of Helicobacter pylori-induced inflammation in human AGS cells assessed as reduction of IL-8 production at 2.5 uM by ELISA. Format: functional. Summed up:
as §2

The test system of series [9] is Helicobacter pylori. The series can be described thus: Antibacterial activity against multidrug-resistant Helicobacter pylori v1254. It counts as functional. Summed up: as §1
Series [10] concerns Helicobacter pylori. The series can be described thus: Inhibition of Helicobacter pylori-induced inflammation in human AGS cells assessed as reduction of NF-kappaB activity at 2.5 uM after 6 hrs by luciferase reporter gene assay relative to control. Format: functional. In a few lines: as §4
Series [11] has as its system Helicobacter pylori. The series can be described thus: Inhibition of Helicobacter pylori-induced inflammation in human AGS cells assessed as reduction of IL-8 production at 10 uM by ELISA. Format: functional. Summed up: as §2
Series [12] has as its system Helicobacter pylori. The series can be described thus: Inhibition of Helicobacter pylori invasion into human AGS cells at 5 uM after 6 hrs. Format: functional. Summed up: as §3
Series [13] relates to Helicobacter pylori. The series can be described thus: Inhibition of Helicobacter pylori adhesion into human AGS cells at 10 uM after 6 hrs. It counts as functional. In a few lines:
as §3

In series [14] the test system is Helicobacter pylori. The series can be described thus: Antibacterial activity against Helicobacter pylori Hp 26695. It counts as functional. In a few lines:
as §1

Series [15] relates to AGS. The series can be described thus: Cytotoxicity against human AGS cells assessed as cell viability at 0.5 ug/ml by MTT assay. It counts as cell-based. To be noted: in the assay text read “0.5 mg/ml” for “0.5 ug/ml”. Summed up:
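MTT viability assay on AGS human gastric epithelial cells, run at 0.5 mg/ml, the top concentration used in the H. pylori growth test.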
On the technique in general: Tetrazolium assays rely on reduction of a dye to a coloured formazan, in cell work by metabolically active cells.

Series [16] has as its system Helicobacter pylori. The series can be described thus: Inhibition of sHelicobacter pylori adhesion into human AGS cells at 2.5 uM after 6 hrs. Format: functional. Summed up: as §3
Series [17] has as its system Helicobacter pylori. The series can be described thus: Inhibition of Helicobacter pylori-induced inflammation in human AGS cells assessed as reduction of NF-kappaB activity at 5 uM after 6 hrs by luciferase reporter gene assay relative to control. Format: functional. Summed up: as §4

Each structure is given as a SMILES string. Values after ≈ are worked out from the molar mass of the structure shown. Active and inactive are the calls of the source.

In ChEMBL document CHEMBL1221347, “Identification of 3',4',5'-trimethoxychalcone analogues as potent inhibitors of Helicobacter pylori-induced inflammation in human gastric epithelial cells” (Bioorg Med Chem Lett, 2010) one finds MBC, inhibition and Activity data, which are given here for 6 molecules.

Turning to `COc1ccc(/C=C/C(=O)c2cc(OC)c(OC)c(OC)c2)cc1`, the MBC in [1], in series [9] and in series [14] was 100 µM (≈ 32.8 µg/mL) in each case. For the same molecule, the inhibition (usually the share of the control response that was lost under treatment) at 5 µM in series [2] is 23.4%. The inhibition entry in [3] is “inactive”. Besides, the inhibition at 10 µM was found to be 66% in series [4] and 59.4% in series [11]. Also, the inhibition entry in [5], in series [7], in series [12] and in [13] was “Active” throughout. In [6], the inhibition entry is “Dose-dependent effect”. For the same molecule, the inhibition at 2.5 µM in series [8] was 8%; in [10] it was 14.7%. Moreover, in series [15], the Activity entry is reported as “Non-toxic”.

For `CC1(C)S[C@@H]2[C@H](NC(=O)[C@H](N)c3ccc(O)cc3)C(=O)N2[C@H]1C(=O)O` [AMOXICILLIN], the MBC in series [1], in series [9] and in series [14] was 12.5 µM (≈ 4.57 µg/mL) throughout. Besides, the inhibition at 2.5 µM in series [3] is above 90%. The inhibition result in series [10] is “inactive”. In addition, in series [11], the inhibition at 10 µM turned out to be 81.9%.

Turning to `Cc1ncc([N+](=O)[O-])n1CCO` [METRONIDAZOLE], the results for the MBC in series [1], in [9] and in series [14] were 800 µM (≈ 137 µg/mL), 400 µM (≈ 68.5 µg/mL) and 25 µM (≈ 4.28 µg/mL), respectively. In [3], this molecule yielded an inhibition at 2.5 µM of 20%. Also, the inhibition result in series [10] was “inactive”. Also, the inhibition at 10 µM in [11] amounted to 81.9%.

With `COc1cc(/C=C/C(=O)c2cc(OC)c(OC)c(OC)c2)ccc1O`, the MBC in series [1], in series [9] and in series [14] was 12.5 µM (≈ 4.3 µg/mL) each time. Further, the inhibition at 2.5 µM in series [3] was found to be 57.6%; in series [16], 88.2%; in series [10], 86.1%. Also, the inhibition at 10 µM in series [4] is 99.9%; in series [7], 100%. The inhibition at 5 µM in series [5] was 98.8%; in series [12] it was 91%; in series [17] it was 98.6%. For the same molecule, the inhibition result in series [6] is “Dose-dependent effect”. In addition, the Activity result in [15] was “Non-toxic”.

As for `COc1cccc(/C=C/C(=O)c2cc(OC)c(OC)c(OC)c2)c1OC`, the MBC (commonly the smallest concentration meeting the test's criterion for killing) worked out at 25 µM (≈ 8.96 µg/mL) in series [1], 50 µM (≈ 17.9 µg/mL) in [9] and 25 µM (≈ 8.96 µg/mL) in series [14]. Further, the figures for the inhibition at 5 µM in [2] and in [5] were 65.2% and 73.3%, respectively. The inhibition result in series [3] was “inactive”. Besides, the results for the inhibition at 10 µM in series [4], in series [11] and in series [13] were 90.6%, 87% and 99.9%, respectively. For the same molecule, the inhibition result in series [6] was “Dose-dependent effect”. Also, the inhibition at 2.5 µM in [16] is 66.6%; in series [8] it was 24.6%; in [10], 39.8%. For the same molecule, the inhibition result in [7] and in [12] was “Active” in each case. Moreover, the Activity result in series [15] is “Non-toxic”.

On to `CC[C@H]1OC(=O)[C@H](C)[C@@H](O[C@H]2C[C@@](C)(OC)[C@@H](O)[C@H](C)O2)[C@H](C)[C@@H](O[C@@H]2O[C@H](C)C[C@H](N(C)C)[C@H]2O)[C@](C)(OC)C[C@@H](C)C(=O)[C@H](C)[C@@H](O)[C@]1(C)O` [CLARITHROMYCIN], for which the MBC in [1] was 25 µM (≈ 18.7 µg/mL); in series [9], 50 µM (≈ 37.4 µg/mL); in series [14] it was 1.6 µM (≈ 1.2 µg/mL). The inhibition at 2.5 µM in series [3] is above 90%. The inhibition entry in [10] was “inactive”. The inhibition at 10 µM in [11] stood at 81.9%.
